Source: ChEMBL document CHEMBL1121677, “8-Hydroxy-2-(di-n-propylamino)tetralin, a new centrally acting 5-hydroxytryptamine receptor agonist” (1981)
The source made the active and inactive calls. The rule behind the calls is not given here.

What was measured:
Rattus norvegicus [1] = test: Inhibition of 5-HTP accumulation in limbic part of rat brain after subcutaneous administration of compound before 60 min to death; type: functional, organism-based; conditions: Limbic system
Procedure, shortened: (§1)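 Nonpretreated rats were given each enantiomer sc 60 min before death. NSD 1015 (100 mg/kg ip) was given 30 min before death, and 5-HTP or Dopa accumulation was measured in brain regions. Values are means ± SEM, n = 4 (some groups n = 3). Statistics: ANOVA followed by Student's t test.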

Rattus norvegicus [2] = test: Inhibition of 5-Hydroxy Tryptamine accumulation in hemispheres of rat brain after subcutaneous administration; type: functional; conditions: sc
Rattus norvegicus [3] = test: Inhibition of dopamine accumulation in limbic part of rat brain after subcutaneous administration; I= Inactive; type: functional, organism-based
Rattus norvegicus [4] = test: Inhibition of dopamine accumulation in striatum part of rat brain after subcutaneous administration; I= Inactive; type: functional, organism-based
Rattus norvegicus [5] = test: Inhibition of 5-Hydroxy Tryptamine accumulation in limbic part of rat brain after subcutaneous administration; type: functional; conditions: sc
Rattus norvegicus [6] = test: Inhibition of 5-Hydroxy Tryptamine accumulation in striatum part of rat brain after subcutaneous administration; type: functional; conditions: sc
Rattus norvegicus [7] = test: Inhibition of 5-HTP accumulation in hemisphere of rat brain after subcutaneous administration of compound before 60 min to death; type: functional, organism-based; procedure, shortened: as §1
Rattus norvegicus [8] = test: Inhibition of dopamine accumulation in striatum part of rat brain after subcutaneous administration; type: functional; conditions: sc
Rattus norvegicus [9] = test: Inhibition of 5-Hydroxy tryptamine accumulation in striatum part of rat brain after subcutaneous administration; I= Inactive; type: functional, organism-based
Rattus norvegicus [10] = test: Inhibition of 5-Hydroxy tryptamine accumulation in limbic part of rat brain after subcutaneous administration; I= Inactive; type: functional, organism-based
Rattus norvegicus [11] = test: Inhibition of 5-Hydroxy tryptamine accumulation in hemispheres of rat brain after subcutaneous administration; I= Inactive; type: functional, organism-based
Rattus norvegicus [12] = test: Inhibition of dopamine accumulation in limbic part of rat brain after subcutaneous administration; type: functional; conditions: sc
Rattus norvegicus [13] = test: Inhibition of 5-Hydroxy tryptamine accumulation in hemispheres of rat brain after subcutaneous administration; type: functional; conditions: sc
Rattus norvegicus [14] = test: Inhibition of 5-Hydroxy tryptamine accumulation in limbic part of rat brain after subcutaneous administration; type: functional; conditions: sc
Rattus norvegicus [15] = test: Inhibition of 5-Hydroxy tryptamine accumulation in striatum part of rat brain after subcutaneous administration; type: functional; conditions: sc

SMILES	Concentration (Rattus norvegicus [1]) [ng/g]	ED50 (Rattus norvegicus [2]) [µmol/kg]	ED50 (Rattus norvegicus [3])	ED50 (Rattus norvegicus [4])	ED50 (Rattus norvegicus [5]) [µmol/kg]	ED50 (Rattus norvegicus [6]) [µmol/kg]	Concentration (Rattus norvegicus [7]) [ng/g]	ED50 (Rattus norvegicus [8]) [µmol/kg]	ED50 (Rattus norvegicus [9])	ED50 (Rattus norvegicus [10])	ED50 (Rattus norvegicus [11])	ED50 (Rattus norvegicus [12]) [µmol/kg]	ED50 (Rattus norvegicus [13]) [µmol/kg]	ED50 (Rattus norvegicus [14]) [µmol/kg]	ED50 (Rattus norvegicus [15]) [µmol/kg]
CCCN(CCC)[C@H]1CCc2cccc(O)c2C1	84	0.09	inactive	inactive	0.061	0.075	57	–	–	–	–	–	–	–	–
CCCN(CCC)C1CCc2c(O)cccc2C1 (centres undefined) [5-OH-DPAT]	–	–	–	–	–	–	–	0.009	inactive	inactive	inactive	0.011	–	–	–
CCCN(CCC)C1CCc2cccc(O)c2C1 (racemic) [8-OH-DPAT]	–	–	inactive	inactive	–	–	–	–	–	–	–	–	0.068	0.048	0.045
CCCN(CCC)C1CCc2ccc(O)cc2C1 (centres undefined)	–	–	–	–	–	–	–	0.03	inactive	inactive	inactive	0.027	–	–	–
CCCN(CCC)[C@@H]1CCc2cccc(O)c2C1	63	–	inactive	inactive	–	–	44	–	–	–	–	–	0.052	0.036	0.048
CCCN(CCC)[C@@H]1CCc2ccc(O)cc2C1	–	–	–	–	–	–	–	0.17	inactive	inactive	inactive	0.18	–	–	–
